In ChEMBL document CHEMBL1124586, “Carbohydrate biguanides as potential hypoglycemic agents” (1989):

Key:
Assay type in all cases: functional
[1] = system: Rattus norvegicus; assay: Rise in the blood glucose level after 0 min following 100 mg/kg oral dose in fasted nondiabetic rats
Outline: (§1)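 Rats fasted 18 h, dosed orally (0.5% w/v methylcellulose suspension or aqueous solution; controls got the same vehicle) 60 min before an oral glucose load of 1.0 g/kg. Tail-vein blood was taken just before (0 min) and 30 min after glucose. Whole blood was deproteinized with Ba(OH)2/ZnSO4 and glucose read by glucose oxidase. Values are mean ± SEM, n rats per group.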

[2] = system: Rattus norvegicus; assay: Rise in the blood glucose level after 30 min following 100 mg/kg oral dose in fasted nondiabetic rats; outline: as §1
[3] = system: Rattus norvegicus; assay: Rise in the glucose level 100 mg/kg oral dose in fasted nondiabetic rats
Outline: (§2)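 Fasted rats (18 h) were given oral drug or vehicle 60 min before 1.0 g/kg oral glucose, with glucose-oxidase readings on tail blood at 0 and 30 min. The change from 0 min was corrected by subtracting the change in vehicle rats given no glucose. Groups were compared with vehicle by ANOVA/Dunnett (p ≤ 0.05). % inhibition = 100(ΔGV − ΔGD)/ΔGV.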

[4] = system: Rattus norvegicus; assay: Percent inhibition of glucose rise, following 100 mg/kg oral dose in fasted nondiabetic rats
Outline: (§3)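 Rats fasted 18 h were dosed orally around 9 a.m. with drug or vehicle (0.5% w/v methylcellulose suspension or aqueous solution), dosed on salt-free basis by mean group body weight, 60 min before oral glucose 1.0 g/kg. Tail-vein blood at 0 and 30 min, glucose oxidase on deproteinized whole blood. Rise corrected for no-glucose vehicle rats; %inhibition = 100(ΔGV−ΔGD)/ΔGV; mean ± SEM.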

[5] = system: Rattus norvegicus; assay: Rise in the blood glucose level after 0 min following 10 mg/kg oral dose in fasted nondiabetic rats; outline: as §1
[6] = system: Rattus norvegicus; assay: Rise in the blood glucose level after 0 min following 150 mg/kg oral dose in fasted nondiabetic rats; outline: as §1
[7] = system: Rattus norvegicus; assay: Percent inhibition of glucose rise, following 10 mg/kg oral dose in fasted nondiabetic rats; outline: as §3
[8] = system: Rattus norvegicus; assay: Percent inhibition of glucose rise, following 150 mg/kg oral dose in fasted nondiabetic rats; outline: as §3
[9] = system: Rattus norvegicus; assay: Percent inhibition of glucose rise, following 300 mg/kg oral dose in fasted nondiabetic rats; outline: as §3
[10] = system: Rattus norvegicus; assay: Percent inhibition of glucose rise, following 50 mg/kg oral dose in fasted nondiabetic rats; outline: as §3
[11] = system: Rattus norvegicus; assay: Rise in the blood glucose level after 0 min following 300 mg/kg oral dose in fasted nondiabetic rats; outline: as §1
[12] = system: Rattus norvegicus; assay: Rise in the blood glucose level after 0 min following 50 mg/kg oral dose in fasted nondiabetic rats; outline: as §1
[13] = system: Rattus norvegicus; assay: Rise in the blood glucose level after 30 min following 10 mg/kg oral dose in fasted nondiabetic rats; outline: as §1
[14] = system: Rattus norvegicus; assay: Rise in the blood glucose level after 30 min following 150 mg/kg oral dose in fasted nondiabetic rats; outline: as §1
[15] = system: Rattus norvegicus; assay: Rise in the blood glucose level after 30 min following 300 mg/kg oral dose in fasted nondiabetic rats; outline: as §1
[16] = system: Rattus norvegicus; assay: Rise in the blood glucose level after 30 min following 50 mg/kg oral dose in fasted nondiabetic rats; outline: as §1
[17] = system: Rattus norvegicus; assay: Rise in the blood glucose level at 10 mg/kg oral dose in fasted nondiabetic rats; outline: as §2
[18] = system: Rattus norvegicus; assay: Rise in the blood glucose level at 100 mg/kg oral dose in fasted nondiabetic rats; outline: as §2
[19] = system: Rattus norvegicus; assay: Rise in the blood glucose level at 150 mg/kg oral dose in fasted nondiabetic rats; outline: as §2
[20] = system: Rattus norvegicus; assay: Rise in the blood glucose level at 300 mg/kg oral dose in fasted nondiabetic rats; outline: as §2
[21] = system: Rattus norvegicus; assay: Rise in the blood glucose level at 50 mg/kg oral dose in fasted nondiabetic rats; outline: as §2
[22] = system: Rattus norvegicus; assay: Rise in the blood glucose level after 0 min following 200 mg/kg oral dose in fasted nondiabetic rats; outline: as §1
[23] = system: Rattus norvegicus; assay: Percent inhibition of glucose rise, following 200 mg/kg oral dose in fasted nondiabetic rats; outline: as §3
[24] = system: Rattus norvegicus; assay: Rise in the blood glucose level after 30 min following 200 mg/kg oral dose in fasted nondiabetic rats; outline: as §1
[25] = system: Rattus norvegicus; assay: Rise in the blood glucose level at 200 mg/kg oral dose in fasted nondiabetic rats; outline: as §2

Q: Which results are given for `CC1(C)O[C@@H]2CO[C@@]3(C/N=C(/N)N=C(N)N)OC(C)(C)OC3[C@@H]2O1` (some centres undefined)?
A: Glucose rise [1]: 67 mg/dL; Glucose rise [2]: 152 mg/dL; Glucose rise [3]: 85 mg/dL; inhibition in vivo at 100 mg/kg [4]: -29%

Q: With `COC1OC(C/N=C(/N)N=C(N)N)[C@@H](OCc2ccccc2)C(OCc2ccccc2)[C@H]1OCc1ccccc1` (some centres undefined) as the compound, how does the Glucose rise [1] read?
A: The Glucose rise was 82 mg/dL.

Q: What about the Glucose rise [2] of the same compound?
A: Its Glucose rise is 123 mg/dL.

Q: What about the Glucose rise [3] of the same compound?
A: Its Glucose rise is 41 mg/dL.

Q: What about the inhibition in vivo at 100 mg/kg [4] of the same compound?
A: Its inhibition in vivo at 100 mg/kg is 47%.

Q: With `CO[C@H]1OC(CNC(=N)NC(=N)N)[C@@H](O)C(O)[C@H]1O` (some centres undefined) as the compound, how does the Glucose rise [1] read?
A: Its Glucose rise is 72 mg/dL.

Q: And the Glucose rise [2]?
A: Its Glucose rise is 133 mg/dL.

Q: What about the Glucose rise [3] of the same compound?
A: Its Glucose rise is 61 mg/dL.

Q: What about the inhibition in vivo at 100 mg/kg [4] of the same compound?
A: The inhibition in vivo at 100 mg/kg was 12%.

Q: Which Glucose rise [1] does the source give for `CN(C)C(=N)NC(=N)N` [METFORMIN] here?
A: The Glucose rise was 68 mg/dL.

Q: What about the Glucose rise [2] of the same compound?
A: The Glucose rise was 113 mg/dL.

Q: What about the Glucose rise [3] of the same compound?
A: Its Glucose rise is 45 mg/dL.

Q: And the inhibition in vivo at 100 mg/kg [4]?
A: Its inhibition in vivo at 100 mg/kg is 41%.

Q: How did the Glucose rise [1] turn out when `N=C(N)/N=C(\NCCc1ccccc1)NC1OC(CO)[C@@H](O)C(O)[C@H]1O` (some centres undefined) was run?
A: The Glucose rise was 74 mg/dL.

Q: And the Glucose rise [2]?
A: Its Glucose rise is 137 mg/dL.

Q: What about the Glucose rise [3] of the same compound?
A: The Glucose rise was 63 mg/dL.

Q: And the inhibition in vivo at 100 mg/kg [4]?
A: The inhibition in vivo at 100 mg/kg was 9%.

Q: What does the source list for `N=C(N)/N=C(\S)NC1OC(CO)[C@@H](O)C(O)[C@H]1O` (some centres undefined)?
A: Glucose rise [1]: 76 mg/dL; Glucose rise [2]: 139 mg/dL; Glucose rise [3]: 63 mg/dL; inhibition in vivo at 100 mg/kg [4]: 9%

Q: With `N=C(N)/N=C(\N)NCC1OC(O)[C@H](O)C(O)C1O` (some centres undefined) as the compound, how does the Glucose rise [1] read?
A: The Glucose rise was 68 mg/dL.

Q: What about the Glucose rise [2] of the same compound?
A: The Glucose rise was 145 mg/dL.

Q: What about the Glucose rise [3] of the same compound?
A: Its Glucose rise is 77 mg/dL.

Q: What about the inhibition in vivo at 100 mg/kg [4] of the same compound?
A: Its inhibition in vivo at 100 mg/kg is -14%.

Q: With `N=C(N)NC(=N)NCCc1ccccc1` [PHENFORMIN] as the compound, how does the Glucose rise [5] read?
A: Its Glucose rise is 61 mg/dL.

Q: What about the Glucose rise [1] of the same compound?
A: The Glucose rise was 70 mg/dL.

Q: And the Glucose rise [6]?
A: Its Glucose rise is 58 mg/dL.

Q: And the inhibition in vivo at 10 mg/kg [7]?
A: Its inhibition in vivo at 10 mg/kg is 0%.

Q: And the inhibition in vivo at 150 mg/kg [8]?
A: The inhibition in vivo at 150 mg/kg was 71%.

Q: And the inhibition in vivo at 300 mg/kg [9]?
A: Its inhibition in vivo at 300 mg/kg is 81%.

Q: What about the inhibition in vivo at 50 mg/kg [10] of the same compound?
A: Its inhibition in vivo at 50 mg/kg is 57%.

Q: And the Glucose rise [11]?
A: Its Glucose rise is 70 mg/dL.

Q: And the Glucose rise [12]?
A: The Glucose rise was 63 mg/dL.

Q: What about the Glucose rise [13] of the same compound?
A: The Glucose rise was 129 mg/dL.

Q: And the Glucose rise [2]?
A: The Glucose rise was 101 mg/dL.

Q: What about the Glucose rise [14] of the same compound?
A: The Glucose rise was 84 mg/dL.

Q: And the Glucose rise [15]?
A: Its Glucose rise is 21 mg/dL.

Q: What about the Glucose rise [16] of the same compound?
A: The Glucose rise was 98 mg/dL.

Q: And the Glucose rise [17]?
A: Its Glucose rise is 68 mg/dL.

Q: And the Glucose rise [18]?
A: The Glucose rise was 31 mg/dL.

Q: And the Glucose rise [19]?
A: Its Glucose rise is 26 mg/dL.

Q: What about the Glucose rise [20] of the same compound?
A: The Glucose rise was 21 mg/dL.

Q: What about the Glucose rise [21] of the same compound?
A: Its Glucose rise is 35 mg/dL.

Q: What about the inhibition in vivo at 100 mg/kg [4] of the same compound?
A: Its inhibition in vivo at 100 mg/kg is 64%.

Q: Which Glucose rise [1] does the source give for `CC1(C)OC2C(C/N=C(\N)N=C(N)N)O[C@@H]3OC(C)(C)O[C@@H]3C2O1` (some centres undefined) here?
A: The Glucose rise was 67 mg/dL.

Q: And the Glucose rise [2]?
A: The Glucose rise was 141 mg/dL.

Q: What about the Glucose rise [3] of the same compound?
A: The Glucose rise was 74 mg/dL.

Q: And the inhibition in vivo at 100 mg/kg [4]?
A: The inhibition in vivo at 100 mg/kg was -12%.

Q: `N=C(N)/N=C(\N)NCCC1OC(CO)[C@@H](O)C1O` (some centres undefined) was tested. Which Glucose rise [1] did it give?
A: Its Glucose rise is 74 mg/dL.

Q: What about the Glucose rise [2] of the same compound?
A: The Glucose rise was 127 mg/dL.

Q: What about the Glucose rise [3] of the same compound?
A: Its Glucose rise is 53 mg/dL.

Q: What about the inhibition in vivo at 100 mg/kg [4] of the same compound?
A: Its inhibition in vivo at 100 mg/kg is 26%.

Q: Which Glucose rise [1] does the source give for `CC1(C)O[C@H]2OC3C(OC(C)(C)O[C@@H]3C/N=C(\N)N=C(N)N)[C@H]2O1` (some centres undefined) here?
A: The Glucose rise was 78 mg/dL.

Q: What about the Glucose rise [22] of the same compound?
A: Its Glucose rise is 78 mg/dL.

Q: What about the inhibition in vivo at 200 mg/kg [23] of the same compound?
A: The inhibition in vivo at 200 mg/kg was 45%.

Q: What about the Glucose rise [2] of the same compound?
A: The Glucose rise was 118 mg/dL.

Q: And the Glucose rise [24]?
A: Its Glucose rise is 121 mg/dL.

Q: And the Glucose rise [18]?
A: The Glucose rise was 40 mg/dL.

Q: And the Glucose rise [25]?
A: Its Glucose rise is 43 mg/dL.

Q: And the inhibition in vivo at 100 mg/kg [4]?
A: Its inhibition in vivo at 100 mg/kg is 48%.
